The values that follow come from ChEMBL document CHEMBL2440032, “Synthesis of sterically encumbered 11β-aminoprogesterone derivatives and evaluation as 11β-hydroxysteroid dehydrogenase inhibitors and mineralocorticoid receptor antagonists” (Bioorg Med Chem, 2013).

Molecules are shown by their SMILES. The source made the active and inactive calls. The calls are words filed in the database; no cut-off is given here.

Test [1] concerns the target T1, Mineralocorticoid receptor (Homo sapiens, UniProt P08235).
T1 sequence (P08235 whole entry): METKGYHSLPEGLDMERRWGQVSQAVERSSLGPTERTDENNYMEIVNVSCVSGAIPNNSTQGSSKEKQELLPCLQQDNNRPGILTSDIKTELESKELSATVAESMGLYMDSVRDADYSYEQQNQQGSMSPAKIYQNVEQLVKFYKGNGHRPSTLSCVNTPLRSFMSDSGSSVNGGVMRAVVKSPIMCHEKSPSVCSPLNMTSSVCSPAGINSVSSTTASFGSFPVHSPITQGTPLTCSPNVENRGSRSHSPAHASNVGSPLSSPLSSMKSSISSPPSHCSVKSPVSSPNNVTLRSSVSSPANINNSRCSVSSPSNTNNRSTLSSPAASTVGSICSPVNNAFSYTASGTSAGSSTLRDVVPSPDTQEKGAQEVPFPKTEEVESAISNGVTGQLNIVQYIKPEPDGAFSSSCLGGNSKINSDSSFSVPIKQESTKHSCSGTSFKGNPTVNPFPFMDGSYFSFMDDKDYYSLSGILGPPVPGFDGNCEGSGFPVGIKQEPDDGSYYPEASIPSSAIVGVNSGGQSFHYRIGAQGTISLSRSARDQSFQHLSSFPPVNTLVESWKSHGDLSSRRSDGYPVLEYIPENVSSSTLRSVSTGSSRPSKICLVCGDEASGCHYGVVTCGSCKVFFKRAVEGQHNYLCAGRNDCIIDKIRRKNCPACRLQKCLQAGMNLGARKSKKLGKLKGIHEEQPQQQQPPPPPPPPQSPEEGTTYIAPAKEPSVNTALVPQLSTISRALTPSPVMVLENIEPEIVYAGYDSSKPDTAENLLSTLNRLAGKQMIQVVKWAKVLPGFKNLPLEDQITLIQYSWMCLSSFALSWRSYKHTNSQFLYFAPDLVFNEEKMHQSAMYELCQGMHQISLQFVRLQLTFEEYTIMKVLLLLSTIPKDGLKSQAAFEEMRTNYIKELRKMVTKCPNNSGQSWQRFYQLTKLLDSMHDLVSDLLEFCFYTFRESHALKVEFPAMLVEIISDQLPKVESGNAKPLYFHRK
Nature of the test: (§1) Antagonist activity at human recombinant mineralocorticoid receptor expressed in HEK-293 cells after 24 hrs assessed as inhibition of aldosterone-induced receptor activity by […]. The class given is cell-based, HEK293. Put shortly: (§2)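 HEK-293 cells, 150,000 per well, plated for 24 h, then calcium-phosphate transfected with pMMTV-lacZ β-galactosidase reporter, pCMV-LUC luciferase control and human MR plasmid. Cells were washed with charcoal-treated DMEM containing 10% FBS, then exposed to a range of compound concentrations with or without 10 nM aldosterone. Readout was β-galactosidase normalized to luciferase, relative to vehicle. Three independent experiments.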

For test [2], the target named is T2, Mineralocorticoid receptor (Homo sapiens) (UniProt P08235).
T2 sequence (whole entry): T1 sequence (P08235 whole entry)
Nature of the test: (§3) Transactivation of human recombinant mineralocorticoid receptor expressed in HEK-293 cells after 24 hrs […]. The conditions noted are these: HEK293. Type of test: cell-based. A digest of the protocol:
as §2

Test [3] concerns the target T3, 11-beta-hydroxysteroid dehydrogenase 1 (Homo sapiens, UniProt P28845). Nature of the test: Inhibition of human recombinant 11beta-HSD1 expressed in HEK293 cells assessed as inhibition of [1,2,-3H]-cortisone to [3H]cortisol preincubated at 10 uM for 10 mins before substrate addition by scintillation counting. The class given is cell-based. Put shortly: (§4)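 Lysates of HEK-293 cells expressing human 11βHSD1, in buffer with 1 mM MgCl2, 250 mM sucrose and 20 mM Tris–HCl pH 7.4, sonicated and used at once. Incubated 10 min at 37 °C with 200 nM [1,2-3H]cortisone and 500 µM NADPH. Stopped with excess unlabeled cortisone/cortisol in methanol, then TLC separation and scintillation counting for substrate conversion. Three independent experiments.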
Target sequence in this assay (P28845 whole entry, looked up): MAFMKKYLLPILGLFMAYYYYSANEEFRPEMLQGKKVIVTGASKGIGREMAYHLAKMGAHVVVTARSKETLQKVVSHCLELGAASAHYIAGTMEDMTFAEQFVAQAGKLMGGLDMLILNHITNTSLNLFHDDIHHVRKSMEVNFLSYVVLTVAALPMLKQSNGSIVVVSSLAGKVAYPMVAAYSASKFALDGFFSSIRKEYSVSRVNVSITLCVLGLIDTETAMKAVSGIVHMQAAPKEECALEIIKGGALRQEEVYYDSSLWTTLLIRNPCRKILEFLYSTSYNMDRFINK

Test [4] deals with T4, 11-beta-hydroxysteroid dehydrogenase type 2 (Homo sapiens, UniProt P80365).
T4 sequence (P80365 whole entry): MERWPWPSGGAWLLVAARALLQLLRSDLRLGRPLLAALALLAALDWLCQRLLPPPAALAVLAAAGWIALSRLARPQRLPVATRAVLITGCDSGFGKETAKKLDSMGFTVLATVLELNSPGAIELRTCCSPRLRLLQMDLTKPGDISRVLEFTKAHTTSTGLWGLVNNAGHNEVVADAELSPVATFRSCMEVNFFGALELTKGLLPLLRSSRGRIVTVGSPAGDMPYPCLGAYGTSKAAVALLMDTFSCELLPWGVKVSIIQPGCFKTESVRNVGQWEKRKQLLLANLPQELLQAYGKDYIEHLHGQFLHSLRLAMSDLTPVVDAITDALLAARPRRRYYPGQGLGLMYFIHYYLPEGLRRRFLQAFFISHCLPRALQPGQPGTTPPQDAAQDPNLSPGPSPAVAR
Nature of the test: Inhibition of human recombinant 11beta-HSD2 expressed in HEK293 cells assessed as inhibition of [1,2,6,7-3H]-cortisol to [3H]cortisone preincubated for 10 mins before substrate addition by scintillation counting. The class given is cell-based.

The target in test [5] is T2, Mineralocorticoid receptor (Homo sapiens). Described as §1. The conditions noted are these: HEK293. The class given is cell-based. Put shortly: as §2
For test [6], the target named is T3, 11-beta-hydroxysteroid dehydrogenase 1. Nature of the test: Inhibition of human recombinant 11beta-HSD1 expressed in HEK293 cells assessed as inhibition of [1,2,-3H]-cortisone to [3H]cortisol preincubated for 10 mins before substrate addition by scintillation counting. Type of test: cell-based. Put shortly: as §4
Target sequence in this assay (P28845 whole entry): as the sequence (P28845 whole entry, looked up) above
The target in test [7] is T1, Mineralocorticoid receptor. The test can be described thus: Transactivation of wild-type human recombinant mineralocorticoid receptor expressed in COS7 cells after 24 hrs by luciferase reporter gene assay. The class given is cell-based, COS-7. For orientation: Reporter assays use an easily measured gene product as a stand-in for the process of interest.
Test [8] has as its target T1, Mineralocorticoid receptor. Described as §3. Type of test: cell-based, HEK293. A digest of the protocol: as §2

By IC50 is commonly meant the midpoint of a concentration-inhibition curve. One may read the inhibition as the relative decrease from the control value, in per cent. As usually defined, the EC50 is the concentration that produces a half-maximal response.

`CC(=O)[C@H]1CC[C@H]2[C@@H]3CCC4=CC(=O)CC[C@]4(C)[C@H]3[C@@H](N=[N+]=[N-])C[C@]12C` [11BETA-AZIDOPROGESTERONE]: the IC50 in test [1] stood at 3.5 µM. Also, the outcome in test [2] was inactive.

With `CC(=O)[C@H]1CC[C@H]2[C@@H]3CCC4=CC(=O)CC[C@]4(C)[C@H]3[C@@H](NC[C@H](N)C(=O)O)C[C@]12C`, the inhibition in test [3] is under 70%. Besides, the 50% inhibitory concentration (IC50) in test [4] was 6760 nM.

On to `CC(=O)[C@H]1CC[C@H]2[C@@H]3CCC4=CC(=O)CC[C@]4(C)[C@H]3[C@@H](O)C[C@]12C` [11BETA-HYDROXYPROGESTERONE], for which the inhibition result in test [5] is “inactive”. Besides, in test [6], the IC50 came to 1160 nM. Moreover, the inhibition in test [3] is over 70%. For the same compound, the EC50 in test [7] worked out at 50 nM; in test [8] it was 14 µM.

Turning to `CCOC(=O)/C(CN[C@H]1C[C@]2(C)[C@@H](C(C)=O)CC[C@H]2[C@@H]2CCC3=CC(=O)CC[C@]3(C)[C@H]21)=N\O`, the values for the 50% inhibitory concentration (IC50) in test [6] and in test [4] were 640 nM and 1050 nM, respectively. In test [3], the inhibition is over 70%.

Turning to `CC(=O)[C@H]1CC[C@H]2[C@@H]3CCC4=CC(=O)CC[C@]4(C)[C@H]3[C@@H](N)C[C@]12C` [11BETA-AMINOPROGESTERONE], the IC50 in test [4] stood at 2200 nM.

`CC(=O)[C@H]1CC[C@H]2[C@@H]3CCC4=CC(=O)CC[C@]4(C)[C@H]3[C@@H](NC[C@@H](N)C(=O)O)C[C@]12C`: in test [5], the inhibition entry is “inactive”. Also, the EC50 in test [8] stood at 4.1 µM.

For `CC(=O)[C@H]1CC[C@H]2[C@@H]3CCC4=CC(=O)CC[C@]4(C)[C@H]3[C@@H](NS(=O)(=O)c3ccccc3[N+](=O)[O-])C[C@]12C`, in test [1], the half-inhibitory concentration (IC50) was found to be 10.9 µM. Moreover, the result in test [2] was inactive.

Take `CC(=O)[C@H]1CC[C@H]2[C@@H]3CCC4=CC(=O)CC[C@]4(C)[C@H]3[C@@H](NCC(=O)OC(C)(C)C)C[C@]12C`: the 50% inhibitory concentration (IC50) in test [4] is 2410 nM.

Regarding `CC(=O)[C@H]1CC[C@H]2[C@@H]3CCC4=CC(=O)CC[C@]4(C)[C@H]3[C@@H](NC[C@H]3COC(C)(C)N3C(=O)OC(C)(C)C)C[C@]12C`, the inhibition in test [3] is under 70%. The IC50 in test [4] is 5850 nM.

As for `CC(=O)[C@H]1CC[C@H]2[C@@H]3CCC4=CC(=O)CC[C@]4(C)[C@H]3[C@@H](NC[C@@H](CO)NC(=O)OC(C)(C)C)C[C@]12C`, the inhibition in test [3] was under 70%. Moreover, in test [4], the concentration for half-maximal inhibition (IC50) was determined as 4210 nM.

For `CC(=O)[C@H]1CC[C@H]2[C@@H]3CCC4=CC(=O)CC[C@]4(C)[C@H]3[C@@H](NCC(=O)O)C[C@]12C`, the half-inhibitory concentration (IC50) in test [4] was 2690 nM.

`CC(=O)[C@H]1CC[C@H]2[C@@H]3CCC4=CC(=O)CC[C@]4(C)[C@H]3[C@H](O)C[C@]12C`: in test [6], the 50% inhibitory concentration (IC50) is 630 nM. The inhibition in test [3] was over 70%.
